High-throughput results: PubChem, Johns Hopkins Ion Channel Center
Shown are actives, neighbours in structure and some others; about 2.9% of the full set was active somewhere.
TRPC4 potent = positive allosteric modulators of TRPC4, primary screen, cell-based, mouse TRPC4beta, HEK293 mu-opioid, Fluo-4 calcium; Short transient receptor potential channel 4 (Mus musculus), Q9QUQ5; DAMGO EC20, Fluo-4 Ca2+ flux; hits give high values; B-score at 10 µM; 310,000 tested, 0.42% active;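 active means B-score of calcium response area above 5 SD of library B-scores, with initial fluorescence ratio within 5 SD of library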;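 further: B-score of integrated fluorescence ratio over time as area under calcium response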
Target sequence (Q9QUQ5 whole entry, looked up): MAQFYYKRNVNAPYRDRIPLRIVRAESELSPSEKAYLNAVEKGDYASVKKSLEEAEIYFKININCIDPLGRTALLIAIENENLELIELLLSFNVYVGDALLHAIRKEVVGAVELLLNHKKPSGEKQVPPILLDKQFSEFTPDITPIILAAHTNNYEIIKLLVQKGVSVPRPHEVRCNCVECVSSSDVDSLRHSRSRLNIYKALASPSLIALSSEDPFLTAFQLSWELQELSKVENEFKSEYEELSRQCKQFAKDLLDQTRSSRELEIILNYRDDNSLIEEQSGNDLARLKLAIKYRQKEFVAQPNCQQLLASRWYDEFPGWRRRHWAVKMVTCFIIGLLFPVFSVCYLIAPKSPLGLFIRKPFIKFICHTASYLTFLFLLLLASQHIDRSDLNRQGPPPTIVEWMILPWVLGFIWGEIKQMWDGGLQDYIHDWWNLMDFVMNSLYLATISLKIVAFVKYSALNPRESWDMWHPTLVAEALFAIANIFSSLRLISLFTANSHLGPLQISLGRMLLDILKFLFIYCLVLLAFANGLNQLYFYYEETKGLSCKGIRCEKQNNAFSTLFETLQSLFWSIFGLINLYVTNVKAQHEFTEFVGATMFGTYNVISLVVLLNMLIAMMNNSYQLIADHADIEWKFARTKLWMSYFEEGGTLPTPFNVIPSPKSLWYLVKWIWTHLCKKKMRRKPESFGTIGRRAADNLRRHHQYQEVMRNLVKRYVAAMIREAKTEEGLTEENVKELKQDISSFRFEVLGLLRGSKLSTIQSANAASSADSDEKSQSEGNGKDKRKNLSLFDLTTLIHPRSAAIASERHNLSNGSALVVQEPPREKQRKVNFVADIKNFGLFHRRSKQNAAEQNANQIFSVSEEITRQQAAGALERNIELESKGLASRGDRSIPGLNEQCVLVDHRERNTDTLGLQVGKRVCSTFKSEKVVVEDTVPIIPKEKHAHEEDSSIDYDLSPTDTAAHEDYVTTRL
TRPC4 act = activators of mouse TRPC4 channel, primary screen, Fluo4 calcium, HEK293 TRPC4beta/mu-opioid cells. B-score at 10 µM. Fluo4 calcium fluorescence; hits give high values. 310,000 tested, 0.49% active. Short transient receptor potential channel 4 (Mus musculus), Q9QUQ5;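 active means B-score above 5 SD of library B-scores, and initial fluorescence ratio not above library mean plus 5 SD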;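 further: positive B-score marks a calcium rise read as TRPC4 activation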
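Assay system – TRPC4beta and mu-opioid receptor HEK293 stable cells · Measured by – Fluo4 fluorescence, kinetic · Schedule – dye loading 45 min room temperature, 110 s kinetic read · Read-out – B-scored integrated calcium fluorescence ratio · Controls – buffer and maximal DAMGO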
TRPC6 inh = mouse TRPC6 channel inhibitors, primary screen, cell-based, HEK293, membrane potential dye | AID 2553, 2010 | Short transient receptor potential channel 6 (Mus musculus), Q61143 | ACh-evoked depolarization; hits give low values | B-score at 10 µM | 310,000 tested, 1.1% active;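 active means B-score under library mean minus 3 SD, initial fluorescence not abnormally high, positive integrated signal ratio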;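 further: B-score derived from integrated fluorescence ratio over the kinetic read; more negative B-score means stronger inhibition of depolarization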
Kir21 inh = inhibitors of mouse Kir2.1 inward-rectifier potassium channel. HEK293-Kir2.1, FluxOR thallium flux fluorescence; hits give low values. AID 1672, 2009. 310,000 tested, 0.85% active. B-score at 10 µM. Inward rectifier potassium channel 2 (Mus musculus), P35561;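 active means fluorescence ratio B-score at or below minus 3 SD of library scores, with starting-brightness B-score within 2 SD, cut at about -4.2 in these data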;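 further: channel flux triggered by added potassium and thallium sulfate stimulus; B-score of peak minus minimum fluorescence over baseline after thallium stimulus; more negative B-score means stronger Kir2.1 block with less thallium influx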
TRPC4 inh = inhibitors of mouse TRPC4 channel, primary screen, Fluo4 calcium, HEK293 TRPC4beta/mu-opioid cells. Short transient receptor potential channel 4 (Mus musculus), Q9QUQ5. DAMGO-evoked Fluo4 calcium flux; hits give low values. B-score at 10 µM. 300,000 tested, 0.39% active. AID 2247, 2010;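 active means B-score over 3 SD under the library average, no early fluorescence shift, positive overall ratio signal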
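Assay system – HEK293 line stably carrying TRPC4beta and mu-opioid receptor · Doses – single dose · Detection – Fluo4 calcium-dye fluorescence, kinetic read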
TRPC6 activator = mouse TRPC6 channel activators, primary screen, cell-based, HEK293, membrane potential dye; 310,000 tested, 0.13% active; HEK293-TRPC6 membrane potential dye fluorescence; hits give high values; Short transient receptor potential channel 6 (Mus musculus), Q61143; B-score at 10 µM;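 active means B-score of the integrated fluorescence ratio above library mean plus 3 SD, and starting fluorescence ratio within library mean plus 5 SD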;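 further: higher score means more depolarization so channel activation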
Active calls of the source: *; i = inactive.

SMILES	TRPC4 potent	TRPC4 act	TRPC6 inh	Kir21 inh	TRPC4 inh	TRPC6 activator
NC(=S)COc1ccccc1	i	i	i	0.68	i	i
CC(C)n1c(=N)c(C(=O)NCCc2ccccc2)cc2c(=O)n3ccccc3nc21	i	i	-10*	0.45	i	i
CCCN(CCC(=O)Nc1cc(OC)cc(OC)c1)CC1CC1	i	162*	i	-0.65	i	i
Cc1ccc(NC(=O)N2CCCC2C(=O)NCCc2ccccc2)cc1 (configuration not stated)	i	i	i	0.78	-6*	i
Cc1cnc(NC(=O)CC(C)c2ccccc2)s1 (configuration not stated)	i	i	i	0.01	i	i
CCCCN(CC)CCCNC(=O)CN1C(=O)CSc2ccc(S(=O)(=O)N3CCOCC3)cc21	i	55*	i	-2	i	i
Cc1ccnc(Sc2ccc([N+](=O)[O-])cn2)n1	i	i	i	1	i	i
CNC(=O)c1ccc(Nc2nnc(-c3ccc(O)cc3)c3ccccc23)cc1	i	i	i	1	i	i
Cc1cccc(NC(=O)CSCC(=O)Nc2ccccc2N2CCCC2)c1	i	i	i	-4.3*	i	i
O=C(/C=C/c1cccc([N+](=O)[O-])c1)NC(=S)Nc1cccc(NC(=O)c2ccccc2Cl)c1	i	i	i	-2.1	i	i
NC(CCC(=O)O)C12CC3CC(CC(C3)C1)C2 (configuration not stated)	i	i	i	-1.5	i	i
CCCCN(C)CCNC(=O)c1ccc(Cn2c(=S)[nH]c3ccc(Br)cc3c2=O)cc1	25*	i	i	-1.9	i	i
CCCCOc1ccc(N2C(=O)CC(NCc3ccncc3)C2=O)cc1 (configuration not stated)	i	i	i	-0.62	i	i
CCCC(C)NCC(=O)Nc1ccccc1-c1ccccc1 (configuration not stated)	i	i	i	-4.5*	i	i
CCN1CCN(Cc2c(C)[nH]c3ccc(OC)cc3c2=O)CC1	15*	i	i	0.47	i	i
C(=N\NCc1ccccc1)/c1ccc2nccnc2c1	i	i	i	0.29	i	i
CC(C)(C)C(=O)Nc1sc(-c2ccccc2)cc1C(=O)O	i	i	i	-0.35	i	i
CCOC(=O)C1=C(C)N(C)C(=S)NC1c1ccc(Cl)cc1 (configuration not stated)	i	i	i	-2.7	-6*	i
CCOC(=O)C1CCCN(C(=O)Cc2ccc(OC)c(OC)c2)C1 (configuration not stated)	i	i	i	1.4	i	i
O=C(COc1ccc(Br)cc1)c1ccc2c(c1)CCCC2	12*	i	i	0.65	i	i
CCN1CCN(c2ccc(S(=O)(=O)N3CCCCC3)cc2NC(=O)c2cccc(C(F)(F)F)c2)CC1	29*	i	i	0.13	i	i
CCC(C)c1ccc(NC(=S)Nc2ccc(OC)cc2C)cc1 (configuration not stated)	i	i	i	-1.5	i	i
OCC1(CCc2ccccc2)CCN(Cc2ccccc2Cl)CC1	i	69*	i	-1.8	i	i
CCSC1=C(C#N)C(c2ccc(C)o2)CC(=O)N1 (configuration not stated)	i	i	i	-0.72	i	i
BrCCOCCOc1ccc2ccccc2c1	i	i	i	0.19	i	i
SMILES	TRPC4 potent	TRPC4 act	TRPC6 inh	Kir21 inh	TRPC4 inh	TRPC6 activator
COc1ccc(Cl)cc1NC(=O)CN(C)C(=O)Cc1ccc2c(c1)CCC2	i	i	i	-4.8*	i	i
CC1CN(C(=O)CCC(=O)NCCc2ccccc2)c2ccccc2O1 (configuration not stated)	i	i	i	-0.39	i	i
OCCNCCSc1ccc(Cl)cc1	i	104*	i	0.11	i	i
C=CCN(c1nc(C)cc(OC)n1)S(=O)(=O)c1ccccc1	i	i	i	-7.9*	i	i
COc1ccc2c(c1)C=C(CN1CCC(CO)(CCc3ccccc3)CC1)CO2	i	i	i	0.78	-6*	i
CCOc1ccc(NC(=O)CCc2ccc(C)o2)cc1	i	i	i	1.5	i	i
c1ccc(-c2nc(NCC3CCCO3)c3ccccc3n2)nc1 (configuration not stated)	i	i	i	1.1	i	i
COc1cc(OC)c(C2N(c3ccc(Cl)c(Cl)c3)C(=O)C3CCCN32)cc1OC (configuration not stated)	i	i	i	-2	i	i
CCOc1cc(CNCCO)cc(Br)c1OCc1ccccc1	i	i	i	-16*	i	i
Cc1ccc(CC2C(=O)N(c3ncccn3)C(=O)C2C)cc1 (configuration not stated)	i	i	i	-0.96	i	i
CC1=NNC(=O)C1C(c1ccc(F)cc1)C(C#N)C#N (configuration not stated)	i	i	i	-4.3*	i	i
CC(=O)N(c1nnc(-c2ccc(C)cc2)s1)C1CCCC1	i	i	i	0.02	i	i
COCCCNCCCOc1ccc(Cl)cc1C(C)(C)C	i	i	i	-5.1*	i	i
CCn1c(N2CCN(C(=S)NC)CC2)nc2ccccc21	i	68*	i	0.46	i	i
CCOc1ccc([N+](=O)[O-])cc1CNC1CCCCCCC1	i	i	-5.9*	-3.3	i	i
C=CCn1c(NCc2ccccc2O)nc2ccccc21	i	i	i	-0.65	i	i
CCCS(=O)(=O)c1c(S(=O)(=O)CCC)c2cnccn2c1C(=O)c1ccc(Cl)cc1	12*	i	i	0.55	i	i
CC1(C)Cc2cccc(OCC(=O)OCC(=O)NCc3ccccc3)c2O1	i	i	i	-4.3*	i	i
CCn1c2ccccc2c2cc(Nc3cc(C)nc4ncnn34)ccc21	i	i	i	-7.6*	i	i
COc1ccc(CN2CCNC(=O)C2CC(=O)NC2CCCC2)c(C)c1C (configuration not stated)	i	i	i	0.47	-6*	i
CCc1nc(Sc2nc(C)cc(C)n2)c2oc3ccccc3c2n1	i	i	i	0.08	i	i
